Most compounds without a hit are left out; they make up all but 2.7% or so of the library.
ARFGAP1 inhibitor = inhibitors of rat ARFGAP1; inhibition, % at 16.5 µM; AID 651572; hit rate 0.26% among 360,000; Arfgap1-stimulated ARF1 GTP hydrolysis, GDP FP detection;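 active means inhibition above a per-plate limit, mean inhibition of low control wells plus 3 SD, cut at about 25% in these data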
Target sequence (Q62848 1-136 limits assumed): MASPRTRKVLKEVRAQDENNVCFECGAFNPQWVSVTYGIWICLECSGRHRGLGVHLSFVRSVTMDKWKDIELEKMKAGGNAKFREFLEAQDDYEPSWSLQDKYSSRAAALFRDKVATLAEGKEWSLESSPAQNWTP
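System: truncated rat Arfgap1 GAP domain / Benchmarks: high control wells lacking Arfgap1, low control full reaction with DMSO / Times: compound-enzyme preincubation 20 min, reaction 120 min, detection 60 min, 25 °C / Repeats: one replicate per compound / Also added: human ARF1(Δ1-17)-GTP substrate / Measured by: Tracer-displacement fluorescence polarization with EDTA stop, 620/688 nm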
MsrA inh = bovine MsrA inhibition; inhibition, % at 15.5 µM; purified bovine MsrA, absorbance read-out; hit rate 0.75% among 360,000; in the data active means inhibition above about 4.5%
MsrA act = bovine methionine sulfoxide reductase A activation | hit rate 0.3% among 360,000 | activation, % at 10.6 µM | purified bovine MsrA, absorbance read-out; in the data active means activation above about 7.5%
Rev-erbA mod = modulators of human Rev-erb alpha DNA binding. AID 1259318. Rev-erbα–FITC-DNA binding, fluorescence polarization, 90 min. hit rate 0.79% among 370,000. activity, % at 10 µM. P20393;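 active means activity above about 14%, limit read from the data; passing the limit was not always enough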
ASAP1 inh = inhibitors of human ASAP1 ArfGAP activity; Q9ULH1; hit rate 0.19% among 360,000; inhibition, % at 16.5 µM; AID 624377; ASAP1-stimulated ARF1 GTP hydrolysis, GDP FP detection; in the data active means inhibition above about 25%
Target sequence (Q9ULH1 325-724 limits assumed): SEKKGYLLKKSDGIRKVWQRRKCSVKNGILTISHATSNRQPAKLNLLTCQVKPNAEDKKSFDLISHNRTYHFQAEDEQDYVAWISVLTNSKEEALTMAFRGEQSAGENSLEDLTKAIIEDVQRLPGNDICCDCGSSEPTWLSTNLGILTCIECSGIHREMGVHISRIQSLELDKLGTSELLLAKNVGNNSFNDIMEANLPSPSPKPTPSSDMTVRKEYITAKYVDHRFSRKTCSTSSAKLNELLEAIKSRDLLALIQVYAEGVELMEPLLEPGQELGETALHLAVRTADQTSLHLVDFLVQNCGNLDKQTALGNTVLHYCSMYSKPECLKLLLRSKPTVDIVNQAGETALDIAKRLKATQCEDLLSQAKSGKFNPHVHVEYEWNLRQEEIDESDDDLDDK
HGIII-sPLA2 inh = Blocks human group III sPLA2 activity; Q9NZ20; QFRET BODIPY PC-A2 liposome hydrolysis, fluorescence; inhibition, % at 12.2 µM; hit rate 0.56% among 370,000; AID 743126;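 active means inhibition above mean plus 3 SD of compounds lying within the high and low control bounds, cut at about 19% in these data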
MsrA act confirm = confirmation of bovine methionine sulfoxide reductase A activators; hit rate 12% among 1,000; activation, % at 10.6 µM; purified bovine MsrA, absorbance read-out; shares compounds with MsrA act; AID 602270; in the data active means activation above about 4%;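 further: enzyme coupled to thioredoxin and thioredoxin reductase with NADPH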
Numbers stand for hits; n = inactive; x = no result given.

SMILES	ARFGAP1 inhibitor	MsrA inh	MsrA act	Rev-erbA mod	ASAP1 inh	HGIII-sPLA2 inh	MsrA act confirm
COc1cc(C=NNC(=O)c2ccccc2-n2cccc2)ccc1O	n	n	n	n	n	n	x
COC(=O)CCCNC(=O)c1ccc2oc(CCCc3ccccc3)nc2c1	n	n	11	n	n	n	n
C#CCN1C(C(=O)OC)CN(CCCCCC)CCS1(=O)=O (centres undefined)	x	x	x	n	x	n	x
CC(OC(=O)c1cccc(S(=O)(=O)N2CCCCC2)c1)C(=O)NC1CCCCC1C (centres undefined)	n	n	20.6	n	n	n	n
CC(=O)Nc1ccc(S(=O)(=O)NC2=C(N3CCN(C)CC3)C(=O)c3ccccc3C2=O)cc1	n	n	26	n	n	n	n
O=C1C=C(Nc2ccccc2O)c2ccccc2C1=O	n	n	9.3	x	n	n	6.1
COCCN(CCOC)Cc1cc(=O)oc2cc(C)ccc12	n	n	12.2	n	n	n	n
O=C(CN1CCOCC1)Nc1cccc(Br)c1	n	n	n	n	n	n	x
CCC(=O)Nc1nc(CC(=O)Nc2ccccc2)cs1	n	n	9.4	n	n	n	n
C=C(C)C1Cc2c(C)nn(-c3cccc4ccccc34)c2C1 (centres undefined)	n	n	8.0	n	n	n	n
O=C(N[C@@H]1C[C@@H]2O[C@@H](CO)CC[C@@H]2O[C@@H]1CCc1ccc(-c2cccnc2)cc1)c1cccc(F)c1	x	x	x	n	x	n	x
CCC(=O)c1cn(CC(=O)Nc2cccc(C)c2C)c2ccccc12	n	n	n	n	n	n	x
Cc1cccc(C)c1NC(=O)COC(=O)C1CC1	n	n	9.7	n	n	n	n
CCc1ccc2c(c1)c1nc(C)sc1n2CC	n	n	26	n	n	n	n
C=c1[nH]cc(C(C)c2c(C)n(C)c3ccccc23)/c1=C/C (centres undefined)	x	x	x	n	x	n	x
CC(C)NC(=O)N[C@H]1C[C@@H]2O[C@H](CO)CC[C@@H]2O[C@@H]1CCc1ccc(-c2ccc(F)cc2)cc1	x	x	x	n	x	n	x
COc1ccc(C(C)(O)c2nc(-c3cccc(C(F)(F)F)c3)cs2)cc1 (centres undefined)	n	n	9.8	n	n	n	n
Cc1ccc(NC(=O)C(C)OC(=O)c2ccc(NC(=O)CC#N)cc2)cc1S(=O)(=O)N1CCOCC1 (centres undefined)	n	n	9.5	n	n	n	n
CC1(C)CC(=O)C2=C(C1)N(Cc1ccco1)C(=O)C2(NC(=O)c1cccnc1)C(F)(F)F (centres undefined)	n	n	8.2	n	n	n	n
O=C(CSc1ncnc2c1oc1ccccc12)Nc1cccc(C(F)(F)F)c1	n	n	8.8	n	n	n	n
Cc1ccc(S(=O)(=O)N2C3CCCCC3O[C@H]2CC(=O)c2cccc3ccccc23)cc1 (some centres undefined)	n	n	x	n	n	n	x
CC(C)N1Cc2nnn(Cc3ccc(F)cc3)c2-c2cc(F)ccc2S1(=O)=O	x	x	x	n	x	n	x
COc1ccc(CN2CN3Cc4ccc(C)cc4C3CS2(=O)=O)cc1 (centres undefined)	x	x	x	n	x	n	x
CC1=C(C(=O)O)N2C(=O)[C@@H](NC(=O)[C@H](N)C3=CCC=CC3)[C@@H]2SC1	x	x	x	n	x	x	x
c1ccc(-c2cc3c(N4CCOCC4)ncnc3s2)cc1	n	n	8.0	n	n	n	n
SMILES	ARFGAP1 inhibitor	MsrA inh	MsrA act	Rev-erbA mod	ASAP1 inh	HGIII-sPLA2 inh	MsrA act confirm
Cc1onc(C(=O)N2C(C)CCCC2C)c1[N+](=O)[O-] (centres undefined)	n	n	8.8	n	n	n	n
CCOC(=O)Nc1ccc2c(COC(=O)c3ccccc3O)cc(=O)oc2c1	n	n	n	n	n	n	x
COC(=O)[C@]12C[C@H](CC(=O)NCCCN3CCCC3=O)C(=O)N(Cc3ccc(Cl)cc3Cl)C1=C[C@H](COCc1ccccc1)O[C@@H]2C	x	x	x	n	x	n	x
O=C(CN1CCN(Cc2ccccc2)CC1)Nc1cccc(S(=O)(=O)N2CCCCCC2)c1	n	n	n	n	n	n	x
CCCCn1nnnc1C(c1cc2ccccc2o1)N1CCN(c2ccncc2)CC1 (centres undefined)	n	n	n	n	n	n	x
Cn1nc(C(=O)OCC(=O)Nc2ccccc2[N+](=O)[O-])c2ccccc2c1=O	n	n	n	n	n	n	x
COc1ccc(-c2nnn(Cc3ccccc3F)n2)cc1	n	n	16.4	n	n	n	n
Cc1noc(C)c1S(=O)(=O)NC1CCN(Cc2ccccc2)CC1	n	n	10	n	n	n	n
COC(=O)C1=C(C)Nc2ncnn2C1c1ccccn1 (centres undefined)	n	n	n	n	n	n	x
O=C(Nc1ccc(NC(=S)NC(=O)c2ccco2)cc1)c1ccccc1	n	n	n	n	n	n	x
O=C(NCSc1ccnc(SCNC(=O)c2ccccc2)n1)c1ccccc1	n	n	11.2	n	n	n	n
COc1cc(-c2nc(=S)[nH][nH]2)cc(OC)c1OC	n	n	8.1	n	n	n	4.8
COc1ccc(Nc2nc(-c3cc4cccc(OC)c4oc3=O)cs2)cc1	n	n	n	n	n	n	x
Cc1nnc(N/N=C/c2ccc([N+](=O)[O-])cc2)n1N	n	n	20.6	n	n	n	n
COc1ccc2cc(C(=O)Nc3ccc(O)cc3)sc(=O)c2c1OC	n	n	n	n	n	n	x
Cc1cc(O)c(C(C)C)cc1N=Cc1ccc([N+](=O)[O-])cc1	n	n	n	n	n	n	x
CCOc1ccccc1NC(=S)N1CCN(c2cccc(OC)c2)CC1	n	n	8.5	n	n	n	n
CC(=O)Nc1ccc(S(=O)(=O)Nc2nc3ccccc3nc2N2CCCC2)cc1	n	n	n	n	n	n	x
Cc1cc(NC(=O)COc2cc(F)cc(F)c2)n(-c2ccccc2)n1	x	x	x	n	x	n	x
CN(Cc1ccccc1F)c1ncnc2sccc12	n	n	14	n	n	n	n
CCC(C)(C)n1nnnc1CN(Cc1cccs1)Cc1cc2cc(OC)ccc2[nH]c1=O	n	n	7.7	n	n	n	n
COC(=O)c1cc(C)nc2c1c(C)nn2-c1ccccc1	n	n	13	n	n	n	n
S=C(NCC1CCCCC1)Nc1ccc(Oc2ccccc2)cc1	n	n	n	n	n	n	x
O=C(CCN1C(=O)COc2ccccc21)N1CCN(c2ccccn2)CC1	n	n	21	x	n	n	n
CC1CCCN(C2=C(NS(=O)(=O)c3ccc(Br)cc3)C(=O)c3ccccc3C2=O)C1 (centres undefined)	n	n	8.9	n	n	n	n
CCc1nc(N)nc(N)c1-c1ccc(N(C)Cc2ccccc2)c([N+](=O)[O-])c1	n	n	n	n	n	n	x
C=CCN1C(=O)/C(=C2/Sc3ccccc3N2CC)SC1=S	n	n	n	n	n	n	x

Compound activity deposited in PubChem BioAssay by several laboratories.
